# Source: ChEMBL document CHEMBL4043304, “Synthesis and Evaluation of Hydrogen Peroxide Sensitive Prodrugs of Methotrexate and Aminopterin for the Treatment of Rheumatoid Arthritis” (J Med Chem, 2018)
# Active and inactive are the calls of the source. The calls are words filed in the database; no cut-off is given here.
# Legend:
# [1] = system: Mus musculus; assay: Antiarthritic activity in collagen-induced DBA/1J mouse arthritis model assessed as reduction of macroscopic score at 8.8 mg/kg, ip administered daily for 2 weeks starting on day 27 post first immunization measured thrice per week during compound dosing relative to control; type: functional, organism-based
# In short: (§1)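 Male DBA/1J mice (8–9 wk, n = 8/group). Arthritis induced by intradermal tail-base immunization with 100 µg chicken type-II collagen in CFA on day −1, with a 50 µg boost on day 21. Daily i.p. dosing in 2% DMSO/PBS for 14 days from day 27. Blinded scoring three times weekly, 0–15 per limb (max 60). Vehicle group as control. Mann-Whitney test.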
# [2] = Half life in SIF by RP-UPLC-UV method; type: physicochemical
# In short: (§2)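 SGF or SIF (SIF adjusted to pH 7.5) dosed from a 10 mM DMSO stock. Incubated at 37 °C and sampled at 0, 1, 2, 4 and 24 h. Run in triplicate.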
# [3] = Half life in SGF by RP-UPLC-UV method; type: physicochemical; in short: as §2
# [4] = system: MCF7; assay: Cytotoxicity against human MCF7 cells assessed as decrease in cell viability after 48 hrs by MTS assay; type: functional, cell-based
# In short: (§3)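 MCF-7 (DMEM) or NCI-H460 (RPMI), 10% FBS, seeded at 10^4 or 7×10^3 cells/well respectively and attached for 24 h. Exposed to serial compound concentrations for 48 h, then MTS read at 490 nm. DMSO ≤0.4% matched controls. Triplicate. IC50 by non-linear regression.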
# [5] = Metabolic stability in mouse plasma at 20 uM after 8 hrs by RP-UPLC-UV method; type: ADME, cell-free; settings: read-out: Stability
# In short: (§4)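 Reconstituted lyophilized human or mouse plasma mixed about 1:1 with PBS and pre-warmed to 37 °C. Compound added to 20 µM final. […] Procaine (human) and diltiazem (mouse) as controls.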
# [6] = Intrinsic clearance in human liver microsomes at 10 uM after 5 to 60 mins by RP-UPLC-UV method; type: ADME, microsome; settings: read-out: CLH
# In short: (§5)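 Pooled male liver microsomes (human, or CD-1 mouse) in PBS at 37 °C with 10 µM compound. Reaction started with NADPH. Aliquots taken 0–60 min (mouse also 120 and 240 min) and quenched with cold MeCN/diclofenac. Read by RP-UPLC-UV, ln[C] vs time, first order. No-NADPH control run; verapamil (human) or diphenhydramine (mouse) as reference.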
# [7] = Metabolic stability in human plasma at 20 uM after 24 hrs by RP-UPLC-UV method; type: ADME, cell-free; settings: read-out: Stability; in short: as §4
# [8] = Half life in PBS/DMSO mixture at pH 7.4 by RP-UPLC-UV method; type: physicochemical
# [9] = Prodrug activation in DMSO/PBS mixture assessed as formation of aminopterin at 50 uM measured within 2 hrs in presence of 0.5 mM H2O2 by RP-UPLC-MS method
# In short: (§6)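 50 µM prodrug in 30% DMSO/PBS pH 7.4 at 37 °C with diclofenac internal standard. Started with H2O2 at 0.5 mM final. Sampled 5 min to 4 h (some compounds to 48 h). RP-UPLC-UV at 306 nm. No-H2O2 control run in parallel. Triplicate.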
# [10] = system: MCF7; assay: Cytotoxicity against human MCF7 cells assessed as decrease in cell viability preincubated with H2O2 for 24 hrs followed by cell addition measured after 48 hrs by MTS assay; type: functional, cell-based
# In short: (§7)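 Compound pre-activated at 125 µM with 1.25 mM H2O2 in DMSO:PBS 1:1, 24 h at 21 °C. Then added to MCF-7 or NCI-H460 cells (24 h attached) for 48 h. Final H2O2 <10 µM. MTS read at 490 nm. Triplicate. IC50 by non-linear regression.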
# [11] = Prodrug activation in DMSO/PBS mixture assessed as formation of aminopterin at 100 uM after 2 to 48 hrs in presence of 0.25 to 10 mM H2O2 […]
# [12] = system: Mus musculus; assay: Toxicity in collagen-induced DBA/1J mouse arthritis model assessed as decrease in body weight at 8.8 mg/kg, ip administered daily for 2 weeks starting on day 27 post first immunization measured thrice per week during compound dosing; type: organism-based; settings: in vivo, 336 h
# In short: (§8)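 CIA in male DBA/1J mice (8–9 wk, n = 8/group) from chicken type-II collagen/CFA immunization (day −1, boost day 21). Daily i.p. dosing in 2% DMSO/PBS for 14 days starting day 27. Body weight recorded three times weekly as a general-health indicator, compared with vehicle. Data are mean ± SEM.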
# [13] = Half life in human plasma at 20 uM by RP-UPLC-UV method; type: ADME, cell-free; in short: as §4
# [14] = Intrinsic clearance in CD1 mouse liver microsomes at 10 uM after 5 to 240 mins by RP-UPLC-UV method; type: ADME, microsome; settings: read-out: CLH; in short: as §5
# [15] = Half life in mouse plasma at 20 uM by RP-UPLC-UV method; type: ADME, cell-free; in short: as §4
# [16] = Chemical stability in PBS/DMSO mixture at pH 7.4 after 24 hrs by RP-UPLC-UV method; type: physicochemical; settings: read-out: Stability
# [17] = system: Mus musculus; assay: Antiarthritic activity in collagen-induced DBA/1J mouse arthritis model assessed as decrease in incidence of arthritis at 8.8 mg/kg, ip administered daily for 2 weeks starting on day 27 post first immunization measured thrice per week during compound dosing relative to control; type: functional, organism-based; in short: as §1
# [18] = Prodrug activation in DMSO/PBS mixture assessed as formation of aminopterin at 50 uM after <3 hrs in presence of 0.5 mM H2O2 by RP-UPLC-MS method; in short: as §6
# [19] = system: NCI-H460; assay: Cytotoxicity against human NCI-H460 cells assessed as decrease in cell viability preincubated with H2O2 for 24 hrs followed by cell addition measured after 48 hrs by MTS assay; type: functional, cell-based; in short: as §7
# [20] = Prodrug activation in DMSO/PBS mixture assessed as formation of (S)-2-(4-(((2,4-diaminopteridin-6-yl)methyl)(4-hydroxybenzyl)amino)benzamido)pentanedioic acid at 50 uM measured within 2 hrs in presence of 0.5 mM H2O2 by RP-UPLC-MS method; in short: as §6
# [21] = Kinetic solubility of the compound in DMSO/PBS mixture after 20 hrs by RP-UPLC-UV method; type: physicochemical; settings: read-out: Kinetic_solubility
# In short: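 100 µM compound in 1% DMSO/PBS pH 7.4, shaken 20 h at 37 °C. Centrifuged to remove insoluble material; supernatant quantified by RP-UPLC-UV at 306 nm. Triplicate.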
# [22] = system: NCI-H460; assay: Cytotoxicity against human NCI-H460 cells assessed as decrease in cell viability after 48 hrs by MTS assay; type: functional, cell-based; in short: as §3
# [23] = Prodrug activation in DMSO/PBS mixture assessed as formation of (S)-dimethyl 2-(4-((2,4-diaminopteridin-6-yl)methylamino)benzamido)pentanedioate at 50 uM measured within 2 hrs in presence of 0.5 mM H2O2 by RP-UPLC-MS method; in short: as §6
# [24] = system: Mus musculus; assay: Toxicity in collagen-induced DBA/1J mouse arthritis model assessed as decrease in body weight at 7 mg/kg, ip administered daily for 2 weeks starting on day 27 post first immunization measured thrice per week during compound dosing; type: organism-based; settings: in vivo, 336 h; in short: as §8
# [25] = system: Mus musculus; assay: Antiarthritic activity in collagen-induced DBA/1J mouse arthritis model assessed as reduction of macroscopic score at 7 mg/kg, ip administered daily for 2 weeks starting on day 27 post first immunization measured thrice per week during compound dosing relative to control; type: functional, organism-based; in short: as §1
# [26] = system: Mus musculus; assay: Antiarthritic activity in collagen-induced DBA/1J mouse arthritis model assessed as decrease in incidence of arthritis at 7 mg/kg, ip administered daily for 2 weeks starting on day 27 post first immunization measured thrice per week during compound dosing relative to control; type: functional, organism-based; in short: as §1
# [27] = Prodrug activation in DMSO/PBS mixture assessed as formation of Dimethyl (4-(((2,4-Diaminopteridin-6-yl)methyl)(methyl)amino)-benzoyl)-L-glutamate at 50 uM after <3 hrs in presence of 0.5 mM H2O2 by RP-UPLC-MS method; in short: as §6
# [28] = system: Mus musculus; assay: Antiarthritic activity in collagen-induced DBA/1J mouse arthritis model assessed as decrease in incidence of arthritis at 6.8 mg/kg, ip administered daily for 2 weeks starting on day 27 post first immunization measured thrice per week during compound dosing relative to control; type: functional, organism-based
# In short: (§9)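 Male DBA/1J mice, 8–9 weeks. CIA induced by intradermal/subcutaneous tail-base immunization with 100 µg chicken type-II collagen in CFA on day -1, boosted with 50 µg on day 21. From day 27, i.p. dosing once daily for 14 days in 2% DMSO/PBS vehicle, n = 8 per group. Three times weekly, blinded limb scoring (0–15 per limb, max 60) and body weight. Reported as mean ± SEM; one-tailed Mann-Whitney test.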
# [29] = system: Mus musculus; assay: Antiarthritic activity in collagen-induced DBA/1J mouse arthritis model assessed as reduction of macroscopic score at 6.8 mg/kg, ip administered daily for 2 weeks starting on day 27 post first immunization measured thrice per week during compound dosing relative to control; type: functional, organism-based; in short: as §9
# [30] = system: Mus musculus; assay: Toxicity in collagen-induced DBA/1J mouse arthritis model assessed as decrease in body weight at 6.8 mg/kg, ip administered daily for 2 weeks starting on day 27 post first immunization measured up to day 33; type: organism-based; settings: in vivo, 336 h; in short: as §9
smiles,measurement,setting,value
Nc1nc(N)c2nc(CN(Cc3ccc(B(O)O)cc3)c3ccc(C(=O)N[C@@H](CCC(=O)O)C(=O)O)cc3)cnc2n1,Activity,[1],Active
same,half-life,[2],36.1 days
same,half-life,[3],32.1 days
same,Activity,[4],inactive
same,"remaining at 8 h, 20 µM",[5],91%
same,microsomal CLint at 10 µM,[6],1.2 µL/min/mg
same,"remaining at 24 h, 20 µM",[7],82%
same,half-life,[8],24 days
same,Drug metabolism,[9],Metabolite not detected
same,Activity,[10],Active
same,Drug metabolism,[11],Metabolite detected
same,Activity,[12],Non-Toxic
same,half-life at 20 µM,[13],2.33 days
same,microsomal CLint at 10 µM,[14],2.6 µL/min/mg
same,half-life at 20 µM,[15],2.62 days
same,remaining at 24 h,[16],> 90%
same,Activity,[17],Active
same,Drug metabolism,[18],Metabolite detected
same,Activity,[19],Active
same,Drug metabolism,[20],Metabolite detected
same,solubility kinetic at 20 h,[21],83 µM
same,Activity,[22],inactive
same,Drug metabolism,[23],Metabolite not detected
CN(Cc1cnc2nc(N)nc(N)c2n1)c1ccc(C(=O)N[C@@H](CCC(=O)O)C(=O)O)cc1 [METHOTREXATE],Activity,[4],Active
same,Activity,[24],Toxic
same,Activity,[25],Active
same,Activity,[26],Active
same,solubility kinetic at 20 h,[21],2140 µM
same,Activity,[22],Active
COC(=O)CC[C@H](NC(=O)c1ccc(N(C)Cc2cnc3nc(N)nc(NC(=O)OCc4ccc(B(O)O)cc4)c3n2)cc1)C(=O)OC,Drug metabolism,[27],> 95%
same,solubility kinetic at 20 h,[21],3 µM
Nc1nc(N)c2nc(CNc3ccc(C(=O)N[C@@H](CCC(=O)O)C(=O)O)cc3)cnc2n1 [AMINOPTERIN],Activity,[28],Active
same,Activity,[4],Active
same,Activity,[29],Active
same,Activity,[30],Toxic
same,solubility kinetic at 20 h,[21],> 1000 µM
same,Activity,[22],Active
